Measurements published in ChEMBL document CHEMBL3580660, “Synthesis and Biological Evaluation of Novel Olean-28,13β-lactams as Potential Antiprostate Cancer Agents” (J Med Chem, 2015).
pIC50: −log10 of the molar value. Active and inactive are the calls of the source. The calls are words filed in the database; no cut-off is given here.

Legend:
Mus musculus [1] = experiment: Acute toxicity in ICR mouse assessed as mortality at 512 mg/kg, oral gavage after 4 hrs; assay type: organism-based; conditions: in vivo
Outline: (§1)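 ICR mice of both sexes, 7 weeks old, held under SPF conditions. Each got one gavage dose (800, 640, 512, 409.6 or 327.8 mg/kg) or vehicle, n = 8 per group. Deaths were recorded at 1 h, 4 h, 3 d and 4–14 d. Behaviour, water and food intake, body weight and activity were followed to day 14. LD50 given with 95% confidence limits.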

[2] = Stability in rat plasma assessed as compound remaining after 1 hr by LC-MS/MS analysis; assay type: ADME, cell-free; conditions: read-out: Stability
Outline: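 Compound at 50 ng/mL incubated in pooled heparinized rat plasma, 37 °C, 60 min. Proteins precipitated with 5 volumes cold acetonitrile containing internal standard; remaining compound measured by LC−MS/MS and expressed as percent remaining; mean ± SD.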

DU-145 [3] = experiment: Induction of cell cycle arrest in human DU145 cells assessed as cells accumulation at G2/M phase at 0.16 uM after 24 hrs by propidium iodide staining-based flow cytometry (reference value: 22%); assay type: functional
Mus musculus [4] = experiment: Acute toxicity in ICR mouse assessed as mortality at 327.8 mg/kg, oral gavage after 4 to 14 days; assay type: organism-based; conditions: in vivo; outline: as §1
DU-145 [5] = experiment: Induction of cell cycle arrest in human DU145 cells assessed as cells accumulation at S phase at 0.08 uM after 24 hrs by propidium iodide staining-based flow cytometry (reference value: 24%); assay type: functional
[6] = Acute toxicity in ICR mouse assessed as survival at 327.8 mg/kg, oral gavage on day 14; assay type: organism-based; conditions: in vivo; outline: as §1
DU-145 [7] = experiment: Anticancer activity against human DU145 cells xenografted in BALB/c mouse assessed as decrease in tumor growth at 17 mg/kg, oral gavage for 21 days relative to vehicle treated control; assay type: functional; conditions: DU-145, po, 504 h
Outline: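 Male BALB/c nude mice (6−8 weeks, 18−22 g) implanted subcutaneously on right axillary flank with 2 × 10^6 DU-145 cells in 0.1 mL saline. At 100 ± 30 mm3 tumors, randomized (n = 5/group) to daily gavage for 21 days; vehicle DMSO/Cremphor EL/PBS 1:1:8. Tumor volume every 3 days; tumors excised and weighed at end; TGI from mean tumor weights vs vehicle; body weight tracked.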

DU-145 [8] = experiment: Induction of cell cycle arrest in human DU145 cells assessed as cells accumulation at S phase at 0.16 uM after 24 hrs by propidium iodide staining-based flow cytometry (reference value: 24%); assay type: functional
Mus musculus [9] = experiment: Acute toxicity in ICR mouse assessed as mortality at 512 mg/kg, oral gavage after 4 to 14 days; assay type: organism-based; conditions: in vivo; outline: as §1
[10] = Half life in human liver microsomes by LC-MS/MS analysis; assay type: ADME
Outline: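 Human liver microsomes at 0.2 mg/mL protein in 100 mM potassium phosphate−MgCl2 buffer pH 7.4, compound 5 μM with NADPH system at 37 °C; stopped with acetonitrile at 0, 5, 10, 15, 30, 60 min. After centrifugation, remaining compound quantified by LC−MS/MS to derive t1/2; mean ± SD.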

[11] = Acute toxicity in ICR mouse assessed as survival at 800 mg/kg, oral gavage on day 14; assay type: organism-based; conditions: in vivo; outline: as §1
[12] = Apparent permeability across apical to basolateral side in human Caco2 cells at 0.5 uM measured after 30 mins by LC-MS/MS analysis; assay type: ADME, cell-based; conditions: Caco-2
Outline: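 Caco2 monolayers (passages 20−40) grown 21 days at 37 °C, 5% CO2; integrity checked by TEER. Test drug 0.5 μM applied in triplicate, apical pH 6.8, basolateral pH 7.4, 37 °C for 30 min, A→B and B→A. Donor and receiver sampled, concentration by LC−MS/MS; Papp calculated; efflux ratio = Papp B→A / Papp A→B.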

DU-145 [13] = experiment: Induction of cell cycle arrest in human DU145 cells assessed as cells accumulation at G0/G1 phase at 0.16 uM after 24 hrs by propidium iodide staining-based flow cytometry (reference value: 54%); assay type: functional
DU-145 [14] = experiment: Induction of apoptosis in human DU145 cells assessed as chromatin condensation and fragmentation at 0.08 to 0.32 uM after 24 hrs by Hoechst staining-based fluorescence microscopy; assay type: functional, cell-based
Outline: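 DU-145 cells exposed 24 h to compound or vehicle (0.1% DMSO), fixed in methanol 30 min, stained with 1 mg/mL Hoechst 33258, and scored under fluorescence microscope for chromatin condensation and nuclear fragmentation; three separate experiments.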

Mus musculus [15] = experiment: Acute toxicity in ICR mouse assessed as mortality at 327.8 mg/kg, oral gavage after 3 days; assay type: organism-based; conditions: in vivo, 72 h; outline: as §1
Mus musculus [16] = experiment: Acute toxicity in ICR mouse assessed as mortality at 409.6 mg/kg, oral gavage after 4 hrs; assay type: organism-based; conditions: in vivo; outline: as §1
DU-145 [17] = experiment: Effect on Akt protein expression in human DU145 cells at 0.08 to 0.32 uM after 24 hrs by Western blot analysis; assay type: functional, cell-based
Outline: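 DU-145 cells (5 × 10^5/well) in 10% FCS Ham's F-12K overnight, treated in duplicate with compound or vehicle 24 h; lysed (Tris pH 8, EGTA, NaCl, NP-40, Triton X-100), protein by BCA. Blots blocked in 5% milk, probed for AKT, p-AKT Ser473, mTOR, p-mTOR Ser2448, Bax, Bcl-2, β-actin; ECL detection, densitometry relative to control; three separate experiments.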

Mus musculus [18] = experiment: Acute toxicity in ICR mouse assessed as mortality at 640 mg/kg, oral gavage after 4 hrs; assay type: organism-based; conditions: in vivo; outline: as §1
Mus musculus [19] = experiment: Acute toxicity in ICR mouse assessed as mortality at 640 mg/kg, oral gavage after 1 hr; assay type: organism-based; conditions: in vivo; outline: as §1
Cytochrome P450 3A4 = Cytochrome P450 3A4 (Homo sapiens, UniProt P08684); experiment: Inhibition of CYP3A4 in human liver microsomes using midazolam as substrate after 1 hr by LC-MS/MS analysis
Mus musculus [20] = experiment: Acute toxicity in ICR mouse assessed as mortality at 800 mg/kg, oral gavage after 4 to 14 days; assay type: organism-based; conditions: in vivo; outline: as §1
Mus musculus [21] = experiment: Acute toxicity in ICR mouse assessed as mortality at 409.6 mg/kg, oral gavage after 1 hr; assay type: organism-based; conditions: in vivo; outline: as §1
[22] = Acute toxicity in ICR mouse assessed as survival at 512 mg/kg, oral gavage on day 14; assay type: organism-based; conditions: in vivo; outline: as §1
[23] = Antiproliferative activity against human Bel7404 cells after 72 hrs by CCK8 assay; assay type: functional, cell-based; conditions: BEL-7404, 72 h
Outline: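 CCK-8 assay: DU-145, H460, Bxpc-3, BEL-7404 and nontumor WPMY-1 cells seeded at 5 × 10^3 cells/well in 10% FCS DMEM overnight, then exposed in triplicate to 0.041−10 μM for 72 h. CCK-8 added for final 30 min, absorbance 450 nm; inhibition relative to medium-only controls after background subtraction; IC50 as concentration giving 50% inhibition.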

DU-145 [24] = experiment: Antiproliferative activity against human DU145 cells at 2 uM after 72 hrs by CCK8 assay; assay type: functional; conditions: DU-145, 72 h
Outline: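 DU-145 screening at single concentration 2 μM for 72 h, proliferation by CCK-8 (cells 5 × 10^3/well in 10% FCS DMEM). Percent inhibition vs untreated, background-corrected; mean ± SD from three independent experiments.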

Mus musculus [25] = experiment: Acute toxicity in ICR mouse assessed as mortality at 327.8 mg/kg, oral gavage after 1 hr; assay type: organism-based; conditions: in vivo; outline: as §1

Sequence of Cytochrome P450 3A4 (P08684 whole entry): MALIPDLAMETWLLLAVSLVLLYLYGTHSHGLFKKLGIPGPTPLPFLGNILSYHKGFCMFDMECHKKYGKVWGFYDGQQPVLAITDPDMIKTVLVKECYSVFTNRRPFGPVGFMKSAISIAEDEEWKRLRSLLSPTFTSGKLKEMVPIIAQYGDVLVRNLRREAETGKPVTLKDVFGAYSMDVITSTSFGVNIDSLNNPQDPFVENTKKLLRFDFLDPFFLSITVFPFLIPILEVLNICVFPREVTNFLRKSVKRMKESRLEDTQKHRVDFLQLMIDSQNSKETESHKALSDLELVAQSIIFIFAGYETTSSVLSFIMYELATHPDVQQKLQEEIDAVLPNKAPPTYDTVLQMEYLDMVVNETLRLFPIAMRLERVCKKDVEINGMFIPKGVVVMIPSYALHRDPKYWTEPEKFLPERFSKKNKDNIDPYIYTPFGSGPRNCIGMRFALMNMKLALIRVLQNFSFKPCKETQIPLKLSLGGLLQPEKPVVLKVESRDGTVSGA

In the case of `CC1(C)CC[C@]23CC[C@@]4(C)[C@]5(C)CC[C@H]6C(C)(C)C(=O)C(C#N)=C[C@]6(C)C5=CC(=O)[C@@]4([C@@H]2C1)N(C1CCCCC1)C3=O`, the Activity (Mus musculus [1]) was “Non-toxic”, the remaining at 1 h [2] was 46% and the Activity (DU-145 [3]) was 22%. For the same molecule, the Activity (Mus musculus [4]) was “Non-toxic”, the Activity (DU-145 [5]) was 25% and the survival at 14 day [6] was 100%. For the same molecule, the inhibition in vivo at 17 mg/kg (DU-145 [7]) was 62%, the Activity (DU-145 [8]) was 10% and the Activity (Mus musculus [9]) was “Non-toxic”. The half-life [10] was 39 min, the survival at 14 day [11] was 0% and the Papp A→B at 0.5 h, 0.5 µM [12] was 0.045 ×10⁻⁶ cm/s. The Activity (DU-145 [13]) was 68%, the Activity (DU-145 [14]) was “Active” and the Activity (Mus musculus [15]) was “Non-toxic”. For the same molecule, the Activity (Mus musculus [16]) was “Non-toxic”, the Activity (DU-145 [17]) was “inactive” and the Activity (Mus musculus [18]) was “Non-toxic”. The Activity (Mus musculus [19]) was “Non-toxic”, the pIC50 (Cytochrome P450 3A4) was 6.03 and the Activity (Mus musculus [20]) was “Non-toxic”. The Activity (Mus musculus [21]) was “Non-toxic”, the survival at 14 day [22] was 63% and the pIC50 [23] was 6.34. The inhibition at 2 µM (DU-145 [24]) was 75% and the Activity (Mus musculus [25]) was “Non-toxic”.
